Shown are actives, neighbours in structure and some others; about 2.1% of the full set was active somewhere.
SUMO1 PPI mod: SUMO1-SIM interaction modulation; P63165; SUMO1 binding to a labelled peptide, TR-FRET, 1 h; inhibition, % at 20 µM; 0.33% of 360,000 active; AID 602429; in the data active = inhibition above about 37%
STEP inh: STEP (human) phosphatase inhibition; P54829; recombinant STEP, OMFP fluorogenic substrate, fluorescence; inhibition, % at 20 µM; 0.25% of 360,000 active; AID 588621;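 active = inhibition at 20 µM, scaled per plate between control wells, above about 37%, limit read from the data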;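 also: 0% = DMSO with enzyme and substrate and 100% = substrate only without enzyme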
Target sequence (P54829 whole entry, looked up): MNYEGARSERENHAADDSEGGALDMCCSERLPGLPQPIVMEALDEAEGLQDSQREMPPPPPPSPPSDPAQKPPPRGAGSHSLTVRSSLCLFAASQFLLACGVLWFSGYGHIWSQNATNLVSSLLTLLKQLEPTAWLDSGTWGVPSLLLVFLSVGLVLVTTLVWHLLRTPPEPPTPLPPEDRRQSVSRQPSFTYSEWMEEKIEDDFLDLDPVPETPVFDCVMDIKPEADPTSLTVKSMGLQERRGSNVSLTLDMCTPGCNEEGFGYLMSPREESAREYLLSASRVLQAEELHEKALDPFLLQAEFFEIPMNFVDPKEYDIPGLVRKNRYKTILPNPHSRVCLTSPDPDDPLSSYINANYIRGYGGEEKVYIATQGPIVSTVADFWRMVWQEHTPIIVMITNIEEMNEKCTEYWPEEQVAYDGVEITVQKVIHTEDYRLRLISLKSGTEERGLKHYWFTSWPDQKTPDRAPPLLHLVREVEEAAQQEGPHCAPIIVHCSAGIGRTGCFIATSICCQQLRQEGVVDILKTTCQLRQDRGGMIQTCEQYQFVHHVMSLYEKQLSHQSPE
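Assay system: isolated STEP enzyme. Buffer or medium: pH 6.0 Bis-Tris with DTT and Tween 20. Also added: fluorogenic phosphatase substrate OMFP at 25 µM final. Dosing: 20 µM, 1% DMSO. Timing: 20 min reaction, room temperature, in the dark. Measured by: fluorescence intensity, excitation 480 nm, emission 540 nm. Evaluation: normalized % inhibition.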
DNMT1 inh: inhibitors of human DNMT1; P26358; DNMT1 molecular beacon, Hinp1I cleavage, fluorescence; inhibition (reported as % activation of signal), % at 10 µM; 0.83% of 360,000 active; AID 588458; in the data active = inhibition above about 50%
LMPTP block: blocks human LMPTP phosphatase | AID 651560 | recombinant LMPTP-A, OMFP fluorogenic substrate, fluorescence intensity | inhibition, % at 20 µM | 0.22% of 360,000 active;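 active = compounds that cut the enzyme signal by at least half of the control window in the single-dose screen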;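 also: plate controls were DMSO wells with enzyme plus substrate for no effect and substrate without enzyme for full effect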
Target sequence (P24666 whole entry, looked up): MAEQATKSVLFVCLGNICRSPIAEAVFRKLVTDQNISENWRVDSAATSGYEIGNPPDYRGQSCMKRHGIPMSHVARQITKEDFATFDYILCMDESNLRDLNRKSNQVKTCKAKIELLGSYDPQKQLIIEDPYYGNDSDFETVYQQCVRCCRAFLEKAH
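Test system – LMPTP-A enzyme · Amount – LMPTP-A at 0.625 nM final in the reaction · Buffer or medium – Bis-Tris pH 6.0, DTT, detergent · Reagent – OMFP 400 µM · Doses – single 20 µM dose · Schedule – reaction 50 min, room temperature, dark · Detection – fluorescence intensity of OMFP turnover product · Evaluation – percent inhibition versus substrate-only and uninhibited controls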
Scp-1 inhibitor: Scp-1 (human) phosphatase inhibition. 0.88% of 340,000 active. Recombinant Scp1, phosphopeptide, malachite green phosphate absorbance. Q9GZU7. inhibition, % at 20 µM;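 active = inhibition above about 50% at 20 µM, limit read from the data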;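 also: plate controls were DMSO wells with enzyme for no effect and wells lacking enzyme for full effect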
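Material: truncated SCP-1 phosphatase (76-261aa) / Buffer or medium: 50 mM Tris acetate pH 5.5, 0.005% Tween-20, 10 mM MgCl2 / Compound dosing: one concentration, 20 µM, with 1.0% DMSO / Incubation: 45 min room-temperature reaction, 5 min colour, 30 min stabiliser / Detection: colorimetric free-phosphate detection, absorbance 630 nm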
GRK2 aptamer HTS: blocks RNA aptamer binding to human GRK2. P25098. bead flow cytometry, FAM-aptamer displacement from GRK2. inhibition of aptamer binding, % at 10 µM. 0.59% of 330,000 active;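 active = inhibition of aptamer binding above 40%, roughly 3 SD of noise, on plates passing a quality check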;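 also: median bead fluorescence of bound FAM aptamer so fluorescent compounds give negative values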
Scp1 confirm: Scp-1 (human) inhibition, single-dose confirmed; shares compounds with Scp-1 inhibitor; recombinant SCP-1 catalytic domain, phosphate release, malachite green absorbance; inhibition, % at 20 µM; 61% of 2,500 active; AID 540281;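 also: plate controls were DMSO with enzyme for no effect and buffer wells lacking enzyme for full effect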
Scp-1 MG ctr: interferes with malachite green readout, flagging false Scp-1 hits; AID 540313; shares compounds with Scp-1 inhibitor; 2,500 tested, under 10 active; Colorimetric interference counterscreen, malachite green absorbance 630 nm; apparent inhibition (interference), % at 20 µM;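 also: compounds added after enzyme reaction finished so only phosphate colour detection is probed; plate controls were DMSO wells with completed Scp-1 reaction for no effect and substrate wells lacking enzyme for full effect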
Scp-1 Tm shift: validation of human Scp-1 inhibitors by thermal shift binding. shares compounds with Scp-1 inhibitor. Recombinant SCP1, Sypro Orange thermal shift Tm. thermal shift relative to vanadate control, % at 40 µM. 25% of 1,500 active. AID 540329;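 active = substances whose mean melting-temperature shift, as a percentage of the reference inhibitor's shift, reaches about 5.3%, limit read from the data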;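 also: 0% = Tm of DMSO wells and 100% = Tm with sodium orthovanadate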
An asterisk follows results filed as active; / = not tested or not shown.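 The calls were made as follows, unless noted: active = inhibition of at least 30% at 20 µM; inactive = the rest.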

SMILES	SUMO1 PPI mod	STEP inh	DNMT1 inh	LMPTP block	Scp-1 inhibitor	GRK2 aptamer HTS	Scp1 confirm	Scp-1 MG ctr	Scp-1 Tm shift
COc1ccc(O)cc1CN1CCN(c2ncc(Cc3ccccc3)cn2)CC1	3	/	/	0	/	/	/	/	/
CC1=C(C(=O)N(C(C)C)C(C)C)CC(CC(=O)NC(c2ccccc2)c2ccccc2)C(=O)N1Cc1ccc(C(C)(C)C)cc1 (stereo not given)	0	-1	-6	3	/	/	/	/	/
C=CC1=C(C(=O)O)N2C(=O)[C@@H](NC(=O)/C(=N\O)c3csc(N)n3)[C@H]2SC1 (stereo in doubt)	63*	73*	89*	79*	98*	10	60*	-11	2
Cc1c(C(=O)OC2CCCC2)[nH]c2c1C(=O)CC(c1ccco1)C2 (stereo not given)	19	-1	14	37	34	8	/	/	/
C[C@@H](C(=O)OCC(=O)c1ccc(F)c(F)c1)N1C(=O)C2CCCCC2C1=O (stereo not given in full)	-1	3	-3	-1	-3	0	/	/	/
COc1cc(/C=C2\C(=N)N3N=C(S(C)(=O)=O)SC3=NC2=O)cc(OC)c1OCCOc1ccc(C)cc1	-5	2	-7	1	11	3	/	/	/
O=C1OC(c2ccc3c(c2)OCO3)=N/C1=C\c1ccc(C(=O)O)cc1	9	11	25	-1	88*	53*	69*	-5	6.3*
COc1ccc(Cl)cc1NC(=O)NCCN1CCNC1=O	0	0	-1	-1	-11	0	-22	-15	/
Cn1c(NC(=O)CCc2ccccc2)cc(=O)n(C)c1=O	7	-1	5	-1	7	0	-21	-16	/
Cc1nn(CC(=O)Nc2ccccc2)c(=O)c2ccccc12	-1	-12	3	-1	70*	3	-3	-5	/
COc1cc(Cl)c(C)cc1NC(=O)CSc1sc2c(O)cc(=O)[nH]c2c1C#N	23	16	44	35	65*	33	76*	0	13*
CN(C)CC#CCOC(c1ccccc1)c1ccccc1	-1	-2	0	-2	-3	8	/	/	/
COc1ccc(OC)c(-n2c(SCC(N)=O)nnc2-c2c[nH]c3ccccc23)c1	8	-2	-1	0	-6	0	/	/	/
CC(C)C[C@H]1CNC(=O)C(=O)N1C[C@H](C)NC(=O)Cc1ccccc1	-6	0	3	-2	-6	2	2	-5	/
O=C(Cn1cnc2c(OCc3ccccc3)ncnc21)NCCc1c[nH]c2ccccc12	-1	0	-4	0	8	10	/	/	/
O=C(Nc1cc([N+](=O)[O-])ccc1O)c1ccc2c(c1)C(=O)N(Cc1ccco1)C2=O	1	6	11	6	55*	4	25	-16	/
CCc1sc(C(=O)Nc2ncccc2C)cc1C	-2	-1	-1	-1	-3	2	/	/	/
CCc1ccc2c(c1)NC(=O)C2(C)Cc1ccccc1OC (stereo not given)	1	1	0	1	/	/	/	/	/
COCc1cc(C)c(C#N)c(=S)[nH]1	-2	-1	1	1	53*	0	6	-1	/
Cn1ccsc1=NC(=O)c1ccc(S(C)(=O)=O)c([N+](=O)[O-])c1	-32	-5	0	1	-2	2	/	/	/
COc1ccccc1C(=O)COC(=O)c1cc(=O)[nH]c2ccccc12	-31	0	2	-1	-5	1	/	/	/
NC(c1csc(Nc2ccc(C(=O)c3ccccc3)cc2)n1)C1CCCCC1 (stereo not given)	-71	-2	3	2	/	/	/	/	/
Cc1c(O)cc2c(c1O)C(=O)CC(c1ccc(O)cc1)O2 (stereo not given)	1	3	31	20	58*	0	45*	-9	6.2*
COC(=O)Cn1c(=NC(=O)c2cc(-c3cccs3)nc3ccccc23)sc2cc(S(N)(=O)=O)ccc21	-6	-4	-21	3	4	2	/	/	/
CCCc1cc(SCC(=O)Nc2c(C)n(C)n(-c3ccccc3)c2=O)n2c(nc3ccccc32)c1C#N	/	/	/	/	98*	0	84*	-8	-5
SMILES	SUMO1 PPI mod	STEP inh	DNMT1 inh	LMPTP block	Scp-1 inhibitor	GRK2 aptamer HTS	Scp1 confirm	Scp-1 MG ctr	Scp-1 Tm shift
CC(=O)Nc1ccc(NC(=O)c2ccc(OCc3c(C)noc3C)cc2)cc1	-1	-3	5	0	59*	2	-13	-18	/
CCOc1ccccc1NC(=O)C(NCC1(N2CCCCC2)CCCCC1)c1ccccc1 (stereo not given)	8	2	2	-1	65*	0	-13	-11	/
Cc1cccc(NC(=O)CN2C(=O)S/C(=C\c3ccc(-c4cccc(C(=O)O)c4C)o3)C2=O)c1	/	/	/	/	78*	0	81*	-8	8.1*
Cc1ccc(NC(=O)c2cc(-c3ccc(C)c(C)c3O)n[nH]2)cc1C	14	12	15	20	99*	0	67*	-5	7.5*
Cc1cc(F)ccc1C(O)c1ncc(-c2ccccc2Cl)[nH]1 (stereo not given)	5	-2	4	1	/	/	/	/	/
O=C1C(=O)N(CCO)C(c2ccccc2)/C1=C(\O)c1ccccc1 (stereo not given)	-5	0	0	-3	57*	3	-11	-13	/
CC(=O)Nc1ccc(N=Cc2nc(-c3ccc(C)cc3)oc2O)cc1	-13	2	-8	6	76*	0	16	-15	/
CC(C)(C)NC(=O)C(c1ccnc2ccccc12)n1c(=O)c(-c2ccco2)nc2ccccc21 (stereo not given)	-5	/	/	2	/	/	/	/	/
COc1ccc(CN(C(=O)/C=C/c2ccco2)C2CCS(=O)(=O)C2)cc1 (stereo not given)	-1	3	12	4	87*	4	46*	-13	2
Cc1ccc(S(=O)(=O)N2CCCC(C(=O)N3CCN(c4ccccc4)CC3)C2)cc1 (stereo not given)	8	2	0	0	-3	0	/	/	/
COc1ccc(-c2nc3oc4cc(OC)ccc4c(=O)c3c(=O)n2Cc2ccco2)cc1	17	3	7	14	5	0	/	/	/
COc1ccc(Br)cc1/C=C(\C(=O)O)c1ccc(S(=O)(=O)N2CCCC2)s1	-2	3	42	5	67*	0	60*	-24	6.3*
CCC(CC)C(=O)N(C)c1c(C)nc2c(OCc3ccc(Cl)cc3Cl)cccn12	4	3	15	2	/	/	/	/	/
